Experimental findings from ChEMBL document CHEMBL1135690, “Benzodiazepine receptor ligands. 7. Synthesis and pharmacological evaluation of new 3-esters of the 8-chloropyrazolo[5,1-c][1,2,4]benzotriazine 5-oxide. 3-(2-Thienylmethoxycarbonyl) derivative: an anxioselective agent in rodents” (J Med Chem, 2002) are described below.

The target of series [1] is GABA-A receptor; anion channel (Homo sapiens) (UniProt P14867+P47870+P18507+P28472+P48169+Q99928+Q9UN88+P34903+O00591+O14764+Q8N1C3+P18505+P78334+P47869+P31644+Q16445). Kind of series: Percent inhibition [3H]Ro-151788 binding to Benzodiazepine receptor from bovine brain membrane at 10 uM. The settings on record: Bos taurus, target entry is the homologue from another species.

Series [2] relates to Mus musculus. In words: Percent anticonvulsant activity against pentylenetetrazole (PTZ)-induced attacks at 10 mg/kg peroral dose. In kind it is functional. The conditions noted are these: route oral. In outline:
(§1)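 Male CD-1 mice dosed po in 1% carboxymethylcellulose, 30 min before PTZ (90 mg/kg sc, in 0.9% saline). Occurrence of clonic generalized convulsions noted over 30 min; χ² analysis vs control mice.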

The subject of series [3] is Mus musculus. In words: Anxiolytic activity in mice using light-dark box and % time spent in light was reported at 10 mg/kg peroral dose. The conditions noted are these: route oral. In kind it is functional. In outline:
(§2)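 Male CD-1 mice (22–24 g) given drug po in 1% carboxymethylcellulose (10 mL/kg). Each mouse placed in the centre of the lighted area facing away from the dark compartment and allowed to explore for 5 min; time spent in the illuminated side and number of transfers between compartments recorded. Tests run between 10:00 and 15:00.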

Series [4] relates to Mus musculus. Kind of series: Motor coordination of mouse as number of falls in 30 sec was reported after 10 mg/kg peroral dose using rotarod test. Format: functional. The settings on record: route oral. In outline:
(§3)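 Male CD-1 mice are dosed po in 1% CMC (flumazenil ip). Falls from a rota rod turning at 24 rpm are counted over 30 s, 25 min after drug administration, and compared with vehicle-treated mice. Means ± SEM.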
A general note: In the rotarod test animals must keep their balance on a rotating rod.

Series [5] relates to Mus musculus. In words: Anxiolytic activity in mice using light-dark box and no. of transfers between compartments were reported at 10 mg/kg peroral dose. Format: functional. The settings on record: route oral. Summed up:
as §2

In series [6] the target is GABA-A receptor; anion channel. Set-up: species or system Bos taurus.
The subject of series [7] is Mus musculus. Kind of series: Anxiolytic activity in mice using light-dark box and % time spent in light was reported at 100 mg/kg peroral dose. In kind it is functional. The conditions noted are these: route oral. Summed up: as §2
The subject of series [8] is Mus musculus. Kind of series: Anxiolytic activity in mice using light-dark box and no. of transfers between compartments were reported at 100 mg/kg peroral dose. Format: functional. The conditions noted are these: route oral. Summed up: as §2
The test system of series [9] is Mus musculus. In words: Percent anticonvulsant activity against pentylenetetrazole (PTZ)-induced attacks at 3 mg/kg peroral dose. In kind it is functional. The conditions noted are these: route oral. In outline:
as §1

Series [10] relates to Mus musculus. Kind of series: Percent anticonvulsant activity against pentylenetetrazole (PTZ)-induced attacks at 30 mg/kg peroral dose. In kind it is functional. The conditions noted are these: route oral. Summed up:
as §1

Series [11] concerns Mus musculus. Kind of series: Anxiolytic activity in mice using light-dark box and % time spent in light was reported at 3 mg/kg peroral dose. Format: functional. The settings on record: route oral. In outline:
as §2

The subject of series [12] is Mus musculus. Kind of series: Motor coordination of mouse as number of falls in 30 sec was reported after 3 mg/kg peroral dose using rotarod test. In kind it is functional. The settings on record: route oral. In outline:
(§4)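 Male CD-1 mice dosed po (suspension in 1% carboxymethylcellulose, 10 mL/kg). Rota rod turning at 24 rpm; falls from the rod counted over 30 s, 25 min after drug administration.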

In series [13] the test system is Mus musculus. In words: Motor coordination of mouse as number of falls in 30 sec was reported after 30 mg/kg peroral dose using rotarod test. In kind it is functional. The settings on record: route oral. In outline:
as §4

Series [14] relates to Mus musculus. Kind of series: Anxiolytic activity in mice using light-dark box and no. of transfers between compartments were reported at 3 mg/kg peroral dose. Format: functional. The settings on record: route oral. Summed up:
as §2

Series [15] has as its system Mus musculus. In words: Percent anticonvulsant activity against pentylenetetrazole (PTZ)-induced attacks at 100 mg/kg peroral dose. The settings on record: route oral. In kind it is functional. Summed up:
as §1

For series [16], the system named is Mus musculus. In words: Anxiolytic activity in mice using light-dark box and % time spent in light was reported at 30 mg/kg peroral dose. Format: functional. The settings on record: route oral. Summed up: as §2
The subject of series [17] is Mus musculus. Kind of series: Motor coordination of mouse as number of falls in 30 sec was reported after 100 mg/kg peroral dose using rotarod test. In kind it is functional. The conditions noted are these: route oral. In outline: as §4
Series [18] has as its system Mus musculus. In words: Anxiolytic activity in mice using light-dark box and no. of transfers between compartments were reported at 30 mg/kg peroral dose. The settings on record: route oral. In kind it is functional. In outline:
as §2

Series [19] can be described thus: Displacement of [3H]-Ro-15-1788 from rat GABA-A receptor alpha-2-beta-2-gamma-2 subunits expressed in HEK293 cells. In kind it is cell-based. Summed up: (§5)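 Recombinant rat GABA-A subtypes are stably expressed in HEK293 cells grown in MEM/EBSS with 10% FCS at 37 °C. Membranes are made in 10 mM potassium phosphate pH 7.4 and resuspended with 100 mM KCl. Incubation uses 1–2 nM [3H]Ro15-1788 with compound at 10^-9–10^-5 M (≥6 concentrations), 1 h at 4 °C. […] Ki comes from Cheng–Prusoff, n=5, in triplicate.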
(In general: Displacement assays read how much labelled ligand stays bound in the presence of the test substance.)

Series [20] is described as follows: Displacement of [3H]Ro-151788 from rat GABA-A receptor alpha-5-beta-3-gamma-2 subunits expressed in HEK293 cells. Format: cell-based. In outline:
as §5

Series [21] has as its system Mus musculus. Kind of series: Percent anticonvulsant activity against pentylenetetrazole (PTZ)-induced attacks at 1 mg/kg peroral dose. Format: functional. The conditions noted are these: route oral. In outline:
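Male CD-1 mice are dosed po in 1% CMC (flumazenil ip). PTZ (90 mg/kg sc, in 0.9% saline) is injected 30 min later. Clonic generalized convulsions are scored over 30 min, with % protection compared with controls by χ2 analysis.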

Series [22] concerns Mus musculus. In words: Anxiolytic activity in mice using light-dark box and % time spent in light was reported at 1 mg/kg peroral dose. Format: functional. The settings on record: route oral. In outline: (§6)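 Light-dark box in male CD-1 mice. Ligands are given po in 1% CMC, flumazenil ip. Each mouse is placed in the centre of the lit area facing away from the dark one and explores for 5 min. Time in the illuminated side and number of transfers between compartments are recorded. Means ± SEM.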

Series [23] relates to Mus musculus. In words: Motor coordination of mouse as number of falls in 30 sec was reported after 0.3 mg/kg peroral dose using rotarod test. In kind it is functional. The conditions noted are these: route oral. Summed up: as §3
The subject of series [24] is Mus musculus. Kind of series: Motor coordination of mouse as number of falls in 30 sec was reported after 1 mg/kg peroral dose using rotarod test. Format: functional. The conditions noted are these: route oral. Summed up: as §3
For series [25], the system named is Mus musculus. In words: Anxiolytic activity in mice using light-dark box and no. of transfers between compartments were reported at 0.3 mg/kg peroral dose. Format: functional. The conditions noted are these: route oral. In outline:
as §6

Series [26] concerns Mus musculus. In words: Anxiolytic activity in mice using light-dark box and no. of transfers between compartments were reported at 1 mg/kg peroral dose. In kind it is functional. The conditions noted are these: route oral. Summed up: as §6
Series [27] can be described thus: Anticonvulsant activity electroshock induced convulsions and % lethality obtained at dose of 10 mg/kg. The conditions noted are these: mouse, in vivo.
Series [28] has as its system Mus musculus. In words: Motor coordination of mouse as number of falls in […] was reported after 10 mg/kg peroral dose using rotarod test. Format: functional. The settings on record: route oral.

The compound `Cc1ccccc1OC(=O)CC1C=NN2c3cc(Cl)ccc3[N+]([O-])=NC12` (stereo unspecified) registered an inhibition in series [1] of 70%.

For `CN1C(=O)CN=C(c2ccccc2)c2cc(Cl)ccc21.O=C(OCc1ccco1)c1cnn2c1n[n+]([O-])c1ccc(Cl)cc12`, the values for the Activity with Mus musculus [2] and in the series with Mus musculus [3] were 88.9% and 142.02%, respectively. In the series on Mus musculus [4], this compound showed a No. of falls of 1.55. The compound also came in with a No. of transfers in the series with Mus musculus [5] of 27.1.

On to `O=C(OCc1cccs1)c1cnn2c1nnc1ccc(Cl)cc12`, for which, in [1], the inhibition turned out to be 96%. This compound also showed a Ki in series [6] of 6.26 nM.

Regarding `COc1ccccc1COC(=O)c1cnn2c1nnc1ccc(Cl)cc12`, the inhibition in series [1] was found to be 97%. The affinity in series [6], expressed as Ki, was 1.7 nM.

As for `CCOC(=O)c1ncn2c1CN(C)C(=O)c1cc(F)ccc1-2.O=C(OCc1cccs1)c1cnn2c1n[n+]([O-])c1ccc(Cl)cc12`, the Activity with Mus musculus [7] stood at 124.08%. Besides, the No. of transfers in the series with Mus musculus [8] is 23.

`O=C(OCc1ccoc1)c1cnn2c1n[n+]([O-])c1ccc(Cl)cc12`: in [1], the inhibition turned out to be 96%.

In series [1], `O=C(OCC1CCOC1)c1cnn2c1n[n+]([O-])c1ccc(Cl)cc12` (stereo unspecified) had an inhibition of 85%. Further, the affinity in series [6], expressed as Ki, was 680 nM.

In turn, `O=C(OCc1ccsc1)c1cnn2c1n[n+]([O-])c1ccc(Cl)cc12` registered a Ki in series [6] of 13.3 nM. For the same compound, the Activity in the series on Mus musculus [2] is 18.2%; in the series on Mus musculus [9], 30%; with Mus musculus [10], 9%; in the series with Mus musculus [3], 91.84%; in the series with Mus musculus [11], 110.3%. Further, the figures for the No. of falls in the series on Mus musculus [4], in the series with Mus musculus [12] and in the series with Mus musculus [13] were 0.36, 0.2 and 0.27, respectively. For the same compound, the No. of transfers with Mus musculus [14] is listed as 15.7; in the series on Mus musculus [5] it was 16.

On to `CCOC(=O)c1ncn2c1CN(C)C(=O)c1cc(F)ccc1-2.CN1C(=O)CN=C(c2ccccc2)c2cc(Cl)ccc21`, for which the Activity in the series on Mus musculus [15] is listed as 20%; in the series on Mus musculus [7] it was 107%; with Mus musculus [16], 154.8%. For the same compound, in the series on Mus musculus [17], the No. of falls is listed as 0.4. Further, the No. of transfers in the series with Mus musculus [8] turned out to be 15.6; in the series with Mus musculus [18], 23.

Turning to `CN1C(=O)CN=C(c2ccccc2)c2cc(Cl)ccc21` [DIAZEPAM], the Ki worked out at 7.8 nM in series [19] and 9.8 nM in [20]. Further, the Activity in the series with Mus musculus [21] came to 93.8%; in the series with Mus musculus [9], 100%; in the series with Mus musculus [22], 159.3%; in the series on Mus musculus [11] it was 243.2%. Further, the results for the No. of falls with Mus musculus [23], in the series with Mus musculus [24] and in the series with Mus musculus [12] were 0.39, 0.78 and 1.6, respectively. Also, the results for the No. of transfers in the series on Mus musculus [25], in the series on Mus musculus [26] and in the series with Mus musculus [14] were 22, 23.2 and 16.5, respectively. For the same compound, the mortality in series [27] came out at 0%.

With `O=C(OCc1ccco1)c1cnn2c1n[n+]([O-])c1ccc(Cl)cc12`, in series [6], the inhibitory constant (Ki) turned out to be 24.4 nM. In addition, the Activity with Mus musculus [2] is listed as 27.3%; with Mus musculus [15] it was 27.3%; in the series with Mus musculus [10] it was 7.7%; in the series on Mus musculus [3] it was 96.8%; in the series on Mus musculus [7], 96.16%; in the series on Mus musculus [16] it was 125.02%. Further, the No. of falls with Mus musculus [28] is recorded as 0.27; in the series with Mus musculus [17], 0.45; in the series with Mus musculus [13], 0.08. The No. of transfers in the series on Mus musculus [8] stood at 14; with Mus musculus [18], 18.6; with Mus musculus [5], 15.71.

Regarding `O=C(CC1C=NN2c3cc(Cl)ccc3[N+]([O-])=NC12)Oc1ccccc1Cl` (stereo unspecified), the inhibition in [1] came to 87%. Further, affinity in [6] was put at a Ki of 489 nM.

For `CC(OC(=O)c1cnn2c1n[n+]([O-])c1ccc(Cl)cc12)c1ccccc1` (stereo unspecified), in [1], the inhibition stood at 95%. Besides, in series [6], the Ki worked out at 138 nM.

On to `CN1C(=O)CN=C(c2ccccc2)c2cc(Cl)ccc21.O=C(OCc1ccsc1)c1cnn2c1n[n+]([O-])c1ccc(Cl)cc12`, for which the Activity came to 100% in the series on Mus musculus [2] and 149.16% in the series on Mus musculus [3]. The compound also came in with a No. of falls with Mus musculus [4] of 0.55. The compound also registered a No. of transfers in the series on Mus musculus [5] of 27.9.

For the compound `O=C(Cc1cnn2c1n[n+]([O-])c1ccc(Cl)cc12)OCc1ccccc1`, the inhibition in series [1] stood at 32%.

By inhibition is commonly meant how much of the control response was suppressed. The low end stands for little suppression, the high end for strong suppression. The term Ki denotes the dissociation constant of the complex between target and ligand, obtained from inhibition or displacement. What is called mortality is the share of the test organisms that died. A high value points to fewer survivors.
